Laboratory results as given in ChEMBL document CHEMBL4138271, “Crystal Structures and Human Leukemia Cell Apoptosis Inducible Activities of Parthenolide Analogues Isolated from Piptocoma rufescens” (J Nat Prod, 2018).
Active and inactive are the calls of the source. The rule behind the calls is not given here.

Assays:
MOLM-13 [1] = assay: Induction of apoptosis in human MOLM13 cells assessed as necrotic cells at 0.81 uM after 24 hrs by Annexin-V FITC/7-AAD staining based flow cytometric method (reference value: 0%); type: functional
EOL1 [2] = assay: Induction of apoptosis in human EOL-1 cells assessed as live cells at 0.81 uM after 24 hrs by Annexin-V FITC/7-AAD staining based flow cytometric method (reference value: 97.5%); type: functional
EOL1 [3] = assay: Induction of apoptosis in human EOL-1 cells assessed as late apoptotic cells at 0.81 uM after 24 hrs by Annexin-V FITC/7-AAD staining based flow cytometric method (reference value: 0.535%); type: functional
EOL1 [4] = assay: Induction of apoptosis in human EOL-1 cells assessed as live cells at 1.6 uM after 24 hrs by Annexin-V FITC/7-AAD staining based flow cytometric method (reference value: 97.5%); type: functional
MOLM-13 [5] = assay: Induction of apoptosis in human MOLM13 cells assessed as early apoptotic cells at 0.81 uM after 24 hrs by Annexin-V FITC/7-AAD staining based flow cytometric method (reference value: 11.8%); type: functional
EOL1 [6] = assay: Induction of apoptosis in human EOL-1 cells assessed as caspase-3 activation at 10 uM after 72 hrs by immunoblotting analysis; type: functional, cell-based
Procedure, shortened: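 EOL-1 cells (RPMI 1640, 10% FBS, 37 °C, 5% CO2) exposed 72 h; compounds at 10 μM, PKC412 at 10 nM. Harvested, PBS-washed, lysed in hypertonic NP-40 buffer with protease/phosphatase inhibitors; SDS-PAGE, PVDF transfer, rabbit monoclonal cleaved caspase-3 (Asp175) antibody 12 h, secondary 1 h, chemiluminescent detection; β-actin loading control. Representative blots of three independent experiments.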

MOLM-13 [7] = assay: Induction of apoptosis in human MOLM13 cells assessed as early apoptotic cells at 1.6 uM after 24 hrs by Annexin-V FITC/7-AAD staining based flow cytometric method (reference value: 11.8%); type: functional
EOL1 [8] = assay: Induction of apoptosis in human EOL-1 cells assessed as necrotic cells at 1.6 uM after 24 hrs by Annexin-V FITC/7-AAD staining based flow cytometric method (reference value: 0.032%); type: functional
EOL1 [9] = assay: Cytotoxicity against human EOL-1 cells after 72 hrs by MTS assay; type: functional, cell-based; conditions: EOL1, 72 h
MOLM-13 [10] = assay: Induction of apoptosis in human MOLM13 cells assessed as late apoptotic cells at 4 uM after 24 hrs by Annexin-V FITC/7-AAD staining based flow cytometric method (reference value: 1.43%); type: functional
EOL1 [11] = assay: Induction of apoptosis in human EOL-1 cells assessed as late apoptotic cells at 4 uM after 24 hrs by Annexin-V FITC/7-AAD staining based flow cytometric method (reference value: 0.535%); type: functional
EOL1 [12] = assay: Induction of apoptosis in human EOL-1 cells assessed as early apoptotic cells at 0.81 uM after 24 hrs by Annexin-V FITC/7-AAD staining based flow cytometric method (reference value: 1.94%); type: functional
EOL1 [13] = assay: Induction of apoptosis in human EOL-1 cells assessed as late apoptotic cells at 1.6 uM after 24 hrs by Annexin-V FITC/7-AAD staining based flow cytometric method (reference value: 0.535%); type: functional
EOL1 [14] = assay: Induction of apoptosis in human EOL-1 cells assessed as live cells at 4 uM after 24 hrs by Annexin-V FITC/7-AAD staining based flow cytometric method (reference value: 97.5%); type: functional
MOLM-13 [15] = assay: Induction of apoptosis in human MOLM13 cells assessed as necrotic cells at 1.6 uM after 24 hrs by Annexin-V FITC/7-AAD staining based flow cytometric method (reference value: 0%); type: functional
EOL1 [16] = assay: Synergistic antileukemic activity against human EOL-1 cells assessed as concentration required for <= 75% cell survival after 72 hrs in presence of midostaurin by CellTiter 96 AQueous One solution cell proliferation assay; type: functional
EOL1 [17] = assay: Induction of apoptosis in human EOL-1 cells assessed as early apoptotic cells at 4 uM after 24 hrs by Annexin-V FITC/7-AAD staining based flow cytometric method (reference value: 1.94%); type: functional
EOL1 [18] = assay: Induction of apoptosis in human EOL-1 cells assessed as necrotic cells at 4 uM after 24 hrs by Annexin-V FITC/7-AAD staining based flow cytometric method (reference value: 0.032%); type: functional
MOLM-13 [19] = assay: Induction of apoptosis in human MOLM13 cells assessed as late apoptotic cells at 0.81 uM after 24 hrs by Annexin-V FITC/7-AAD staining based flow cytometric method (reference value: 1.43%); type: functional
EOL1 [20] = assay: Induction of apoptosis in human EOL-1 cells assessed as necrotic cells at 0.81 uM after 24 hrs by Annexin-V FITC/7-AAD staining based flow cytometric method (reference value: 0.032%); type: functional
MOLM-13 [21] = assay: Induction of apoptosis in human MOLM13 cells assessed as early apoptotic cells at 4 uM after 24 hrs by Annexin-V FITC/7-AAD staining based flow cytometric method (reference value: 11.8%); type: functional
MOLM-13 [22] = assay: Induction of apoptosis in human MOLM13 cells assessed as live cells at 0.81 uM after 24 hrs by Annexin-V FITC/7-AAD staining based flow cytometric method (reference value: 86.8%); type: functional
MOLM-13 [23] = assay: Induction of apoptosis in human MOLM13 cells assessed as late apoptotic cells at 1.6 uM after 24 hrs by Annexin-V FITC/7-AAD staining based flow cytometric method (reference value: 1.43%); type: functional
MOLM-13 [24] = assay: Induction of apoptosis in human MOLM13 cells assessed as caspase-3 activation at 10 uM after 72 hrs by immunoblotting analysis; type: functional, cell-based
Procedure, shortened: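 MOLM-13 cells treated 72 h with test compounds at 10 μM or PKC412 at 10 nM. Cells washed in ice-cold PBS, lysed at 10^8 cells/mL in NP-40 hypertonic buffer (pH 7.5) with protease/phosphatase inhibitors, then run on SDS-PAGE and PVDF. Blots probed 12 h with rabbit monoclonal cleaved caspase-3 (Asp175), β-actin as loading control. Representative of three independent experiments.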

EOL1 [25] = assay: Induction of apoptosis in human EOL-1 cells assessed as early apoptotic cells at 1.6 uM after 24 hrs by Annexin-V FITC/7-AAD staining based flow cytometric method (reference value: 1.94%); type: functional
MOLM-13 [26] = assay: Cytotoxicity against human MOLM13 cells after 72 hrs by MTS assay; type: functional, cell-based; conditions: MOLM-13, 72 h
MOLM-13 [27] = assay: Induction of apoptosis in human MOLM13 cells assessed as live cells at 4 uM after 24 hrs by Annexin-V FITC/7-AAD staining based flow cytometric method (reference value: 86.8%); type: functional
MOLM-13 [28] = assay: Induction of apoptosis in human MOLM13 cells assessed as necrotic cells at 4 uM after 24 hrs by Annexin-V FITC/7-AAD staining based flow cytometric method (reference value: 0%); type: functional
MOLM-13 [29] = assay: Induction of apoptosis in human MOLM13 cells assessed as live cells at 1.6 uM after 24 hrs by Annexin-V FITC/7-AAD staining based flow cytometric method (reference value: 86.8%); type: functional
MOLM-13 [30] = assay: Synergistic antileukemic activity against human MOLM13 cells assessed as concentration required for <= 75% cell survival after 72 hrs in presence of midostaurin by CellTiter 96 AQueous One solution cell proliferation assay; type: functional

C=C1C(=O)O[C@@H]2C3O[C@]3(C)CC/C=C(\C)CC[C@@H]12 (stereo not given in full)
Activity (MOLM-13 [1]): 0.033%
Activity (EOL1 [2]): 98.1%
Activity (EOL1 [3]): 0.329%
Activity (EOL1 [4]): 97.2%
Activity (MOLM-13 [5]): 8.23%
Activity (EOL1 [6]): Active
Activity (MOLM-13 [7]): 4.46%
Activity (EOL1 [8]): 0.043%
IC50 (EOL1 [9]): 7.5 µM
Activity (MOLM-13 [10]): 1.02%
Activity (EOL1 [11]): 0.697%
Activity (EOL1 [12]): 1.56%
Activity (EOL1 [13]): 0.361%
Activity (EOL1 [14]): 97%
Activity (MOLM-13 [15]): 0.044%
Activity (EOL1 [16]): 3.2 µM
Activity (EOL1 [17]): 2.13%
Activity (EOL1 [18]): 0.118%
Activity (MOLM-13 [19]): 1.14%
Activity (EOL1 [20]): 0.011%
Activity (MOLM-13 [21]): 6.43%
Activity (MOLM-13 [22]): 90.6%
Activity (MOLM-13 [23]): 1.23%
Activity (MOLM-13 [24]): Active
Activity (EOL1 [25]): 2.43%
IC50 (MOLM-13 [26]): 10 µM
Activity (MOLM-13 [27]): 92.4%
Activity (MOLM-13 [28]): 0.181%
Activity (MOLM-13 [29]): 94.3%
Activity (MOLM-13 [30]): 3.2 µM
